In brackets after ≈: the same amount, converted by molar mass.
Columns and labels:
[1] = biological target: T1, Prostaglandin G/H synthase 1 (Ovis aries, UniProt P05979); assay: Inhibition of ovine COX1 by colorimetric assay
T1 sequence (P05979 whole entry): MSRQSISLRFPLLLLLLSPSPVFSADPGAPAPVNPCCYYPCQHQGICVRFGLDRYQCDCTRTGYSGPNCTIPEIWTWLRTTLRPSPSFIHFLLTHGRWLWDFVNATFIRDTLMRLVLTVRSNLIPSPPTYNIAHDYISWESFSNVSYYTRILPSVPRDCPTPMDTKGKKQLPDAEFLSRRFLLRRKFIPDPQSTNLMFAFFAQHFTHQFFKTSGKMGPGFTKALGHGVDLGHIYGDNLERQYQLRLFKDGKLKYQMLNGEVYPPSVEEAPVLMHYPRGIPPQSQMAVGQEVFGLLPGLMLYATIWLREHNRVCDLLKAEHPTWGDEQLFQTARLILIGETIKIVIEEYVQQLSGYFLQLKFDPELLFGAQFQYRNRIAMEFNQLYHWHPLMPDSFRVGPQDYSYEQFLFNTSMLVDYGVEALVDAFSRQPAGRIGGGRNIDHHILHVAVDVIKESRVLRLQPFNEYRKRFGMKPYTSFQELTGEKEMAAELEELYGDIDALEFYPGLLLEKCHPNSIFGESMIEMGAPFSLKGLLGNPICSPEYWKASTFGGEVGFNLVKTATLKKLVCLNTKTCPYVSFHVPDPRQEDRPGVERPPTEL
Method in brief: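 Ovine COX-1, colorimetric inhibitor screening kit. Enzyme preincubated 5 min at 25 °C with compound. Arachidonic acid (final 1.1 mM) and TMPD then added, 5 min at 25 °C. Inhibition % = [1−(A1−A2)/A0]×100, blank without TMPD. IC50 from calibration curve over several concentrations. Triplicate experiments, mean reported.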

[2] = test system: Radical scavenging activity; assay: Antioxidant activity assessed as DPPH radical scavenging activity after 30 mins by microplate reader assay; type: functional
Method in brief: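 Mixed 1 min, then kept at room temperature ([…]) for 30 min. Absorbance read at 515 nm. Scavenging % corrected for a no-DPPH blank. IC50 taken from a calibration curve. Triplicate experiments, mean reported.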

[3] = Antioxidant activity assessed as superoxide radical scavenging activity after 20 mins by NBT reduction assay; type: functional
Method in brief: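 Superoxide made by xanthine/xanthine oxidase and detected by NBT reduction. Xanthine oxidase (0.8 U/ml stock) added, then 37 °C for 20 min. Stopped with 1 M HCl and read at 560 nm. Blank lacks enzyme. IC50 from a calibration curve. Triplicate experiments, mean.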

| SMILES | IC50 [1] [µM] | IC50 [2] [µg/mL] | IC50 [3] [µg/mL] |
| --- | --- | --- | --- |
| COc1cc(CC[C@@H](O)C[C@H](O)CCc2ccc(O)c(OC)c2)ccc1O | > 266 | 12.3 (≈ 32.7 µM) | 48.7 (≈ 129 µM) |
| COc1cc(O)cc(CCc2ccccc2O)c1 [BATATASIN IV] | > 409 | > 100 | > 100 |
| O=c1cc(-c2ccc(O)cc2)oc2cc(O)cc(O)c12 [APIGENIN] | > 370 | > 100 | > 100 |
| COc1ccc(CCc2ccccc2O)cc1OC | > 387 | > 100 | > 100 |
| COc1cc(O)cc2c1-c1c(O)cccc1CC2 [HIRCINOL] | > 413 | 63.8 (≈ 263 µM) | 62.4 (≈ 258 µM) |
| COc1cc(O)cc2c1Oc1ccccc1CC2 | > 413 | 40.6 (≈ 168 µM) | > 100 |
| COc1c(O)cc(CCc2ccccc2)cc1O | > 409 | 37.5 (≈ 154 µM) | > 100 |
| Oc1ccc(CC[C@@H](O)C[C@H](O)CCc2ccc(O)cc2)cc1 [(+)-HANNOKINOL] | > 316 | > 100 | > 100 |
| COc1cc(CCc2cc(O)cc(O)c2)ccc1O [TRISTIN] |  | 35.2 (≈ 135 µM) | 51.6 (≈ 198 µM) |
| COc1cc(/C=C/C=C/C(=O)CCc2ccc(O)cc2)ccc1O | > 308 | 40 (≈ 123 µM) | 38.8 (≈ 120 µM) |
| COc1cc(O)cc(CCc2cccc(O)c2)c1 [BATATASIN III] | > 409 | > 100 | > 100 |
| COc1cc(CCc2ccccc2O)cc(OC)c1O | > 365 | 28.8 (≈ 105 µM) | 56.3 (≈ 205 µM) |
| COc1c(O)cccc1CCc1cc(O)cc(O)c1 | > 384 | 46.7 (≈ 179 µM) | > 100 |
| O=C1O[C@H]([C@@H](O)CO)C(O)=C1O [ASCORBIC ACID] |  | 19.2 (≈ 109 µM) | 16.7 (≈ 94.8 µM) |
| COc1cc(O)c2c(c1)CCc1cc(O)ccc1-2 [LUSIANTHRIDIN] | > 413 | 43 (≈ 177 µM) | 51.5 (≈ 213 µM) |
| Oc1cc(O)c2c(c1)OC(c1ccc(O)c(O)c1)C(O)C2 (stereo not given) [CATECHIN] |  | 13.5 (≈ 46.5 µM) | 13.7 (≈ 47.2 µM) |
| COc1cc2c(ccc3cc(O)cc(OC)c32)cc1O | 11.1 | 31.4 (≈ 116 µM) | 39.6 (≈ 147 µM) |
| Oc1cc(O)c2c(c1)CCc1ccccc1O2 | > 438 | > 100 | > 100 |
| Oc1cc(O)cc(CCc2ccccc2O)c1 | > 434 | > 100 | > 100 |
| O=C(/C=C/C=C/c1ccc(O)cc1)CCc1ccc(O)cc1 | > 340 | > 100 | 44.1 (≈ 150 µM) |
| O=C(/C=C/C=C/c1ccc(O)cc1)/C=C/c1ccc(O)cc1 | 19.8 | > 100 | > 100 |

From ChEMBL document CHEMBL1153410, “Phenolic compounds with radical scavenging and cyclooxygenase-2 (COX-2) inhibitory activities from Dioscorea opposita” (Bioorg Med Chem, 2009)
